{"source": "ChEMBL document CHEMBL4038330", "about": "“Discovery of Potent Orally Active Protease-Activated Receptor 1 (PAR1) Antagonists Based on Andrographolide” (J Med Chem, 2017)", "key": {"[1]": {"test_system": "Rattus norvegicus", "experiment": "Toxicity in Wistar rat assessed as body weight at 5 mg/kg, po measured up to 24 hrs post dose", "type": "organism-based", "settings": "in vivo"}, "[2]": {"biological_target": "T1, Proteinase-activated receptor 1 (Homo sapiens, UniProt P25116)", "T1 sequence (P25116 whole entry)": "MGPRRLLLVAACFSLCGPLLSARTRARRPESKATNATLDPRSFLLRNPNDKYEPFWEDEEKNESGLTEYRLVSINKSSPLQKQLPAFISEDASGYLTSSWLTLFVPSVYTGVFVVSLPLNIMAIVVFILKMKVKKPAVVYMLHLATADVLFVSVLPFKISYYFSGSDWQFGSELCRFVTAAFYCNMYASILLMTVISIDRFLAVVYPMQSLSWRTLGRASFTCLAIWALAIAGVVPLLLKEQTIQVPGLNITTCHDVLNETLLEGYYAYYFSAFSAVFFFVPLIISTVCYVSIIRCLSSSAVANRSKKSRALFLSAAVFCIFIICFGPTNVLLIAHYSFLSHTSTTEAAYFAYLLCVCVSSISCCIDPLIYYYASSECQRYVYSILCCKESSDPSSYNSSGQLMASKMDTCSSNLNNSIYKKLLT", "experiment": "Antagonist activity at human PAR1 expressed in HEK293 cells co-expressing Galpha15 assessed as inhibition of haTRAP-induced calcium mobilization preincubated for 15 mins followed by haTRAP addition by calcium-4 dye based FLIPR assay", "type": "functional, cell-based"}, "[3]": {"test_system": "Plasma", "experiment": "Drug metabolism in Wistar rat plasma assessed as [M2-2H] metabolite formation at 5 mg/kg, po administered as single dose measured at 3 hrs post dose by LC-HRMS analysis", "type": "ADME, organism-based", "settings": "in vivo", "procedure,_shortened": "(§1)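 Rats dosed orally at 10 mg/kg or 5 mg/kg. Plasma taken at 3.0 h after dosing. Parent and metabolites detected by extracted ion chromatograms.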"}, "[4]": {"test_system": "Plasma", "experiment": "Drug metabolism in Wistar rat plasma assessed as [M2+O] metabolite formation at 5 mg/kg, po administered as single dose measured at 3 hrs post dose by LC-HRMS analysis", "type": "ADME, organism-based", "settings": "in vivo", "procedure,_shortened": "as §1"}, "[5]": {"test_system": "Plasma", "experiment": "Drug metabolism in Wistar rat plasma assessed as [M2+O-2H] metabolite formation at 5 mg/kg, po administered as single dose measured at 3 hrs post dose by LC-HRMS analysis", "type": "ADME, organism-based", "settings": "in vivo", "procedure,_shortened": "as §1"}, "[6]": {"test_system": "Cavia porcellus", "experiment": "In vivo antagonist activity at PAR1 in guinea pig assessed as inhibition of TRAP-stimulated platelet aggregation at 10 mg/kg, po pretreated for 2 hrs followed by TRAP stimulation measured after 5 mins", "type": "functional"}, "[7]": {"test_system": "Cavia porcellus", "experiment": "In vivo antagonist activity at PAR1 in guinea pig assessed as inhibition of thrombin-stimulated platelet aggregation at 10 mg/kg, po pretreated for 2 hrs followed by thrombin stimulation measured after 5 mins", "type": "functional"}, "[8]": {"test_system": "collagen-stimulated platelet aggregation", "experiment": "Toxicity in guinea pig assessed as inhibition of collagen-stimulated platelet aggregation at 10 mg/kg, po pretreated for 2 hrs followed by collagen stimulation measured after 5 mins", "type": "organism-based, Cavia porcellus", "settings": "in vivo"}, "[9]": {"test_system": "Cavia porcellus", "experiment": "In vivo antagonist activity at PAR1 in guinea pig assessed as inhibition of TRAP-stimulated platelet aggregation at 30 mg/kg, po pretreated for 2 hrs followed by TRAP stimulation measured after 5 mins", "type": "functional"}, "[10]": {"test_system": "Cavia porcellus", "experiment": "In vivo antagonist activity at PAR1 in guinea pig assessed as inhibition of thrombin-stimulated platelet aggregation at 30 mg/kg, po pretreated for 2 hrs followed by thrombin stimulation measured after 5 mins", "type": "functional"}, "[11]": {"test_system": "ADP-stimulated platelet aggregation", "experiment": "Toxicity in guinea pig assessed as inhibition of ADP-stimulated platelet aggregation at 30 mg/kg, po pretreated for 2 hrs followed by ADP stimulation measured after 5 mins", "type": "organism-based, Cavia porcellus", "settings": "in vivo"}, "[12]": {"test_system": "collagen-stimulated platelet aggregation", "experiment": "Toxicity in guinea pig assessed as inhibition of collagen-stimulated platelet aggregation at 30 mg/kg, po pretreated for 2 hrs followed by collagen stimulation measured after 5 mins", "type": "organism-based, Cavia porcellus", "settings": "in vivo"}, "[13]": {"test_system": "Rattus norvegicus", "experiment": "Toxicity in Wistar rat assessed as behavioral abnormalities at 1 mg/kg, iv measured up to 24 hrs post dose", "type": "organism-based", "settings": "in vivo", "procedure,_shortened": "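Male Wistar rats given 1 mg/kg iv or 5 mg/kg intragastrically. Behaviour observed for abnormalities over the 24 h sampling period.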"}, "[14]": {"test_system": "Rattus norvegicus", "experiment": "Toxicity in Wistar rat assessed as body weight at 1 mg/kg, iv administered as bolus dose measured up to 24 hrs post dose", "type": "organism-based", "settings": "in vivo", "procedure,_shortened": "(§2)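 Male Wistar rats, n = 6 per group, given 1 mg/kg intravenously or 5 mg/kg intragastrically. Blood concentrations followed over 24 h. Non-compartmental analysis; values as median ± SD. Bioavailability from oral versus intravenous exposure.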"}, "[15]": {"experiment": "AUC (0 to infinity) in Wistar rat at 1 mg/kg, iv administered as bolus dose measured up to 24 hrs post dose by HPLC-MS/MS analysis", "type": "ADME, organism-based", "design": "dose 1 mg/kg, time infinity, route intravenous", "settings": "in vivo", "procedure,_shortened": "(§3)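 Male Wistar rats, n = 6 per group, dosed intragastrically at 5 mg/kg or intravenously at 1 mg/kg. Blood concentrations followed over 24 h. Parameters from non-compartmental analysis, reported as median ± SD.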"}, "[16]": {"test_system": "Rattus norvegicus", "experiment": "AUMC (0 to infinity) in Wistar rat at 1 mg/kg, iv administered as bolus dose measured up to 24 hrs post dose by HPLC-MS/MS analysis", "type": "ADME, organism-based", "settings": "in vivo", "procedure,_shortened": "as §2"}, "[17]": {"experiment": "MRT (0 to infinity) in Wistar rat at 1 mg/kg, iv administered as bolus dose measured up to 24 hrs post dose by HPLC-MS/MS analysis", "type": "ADME, organism-based", "settings": "in vivo", "procedure,_shortened": "as §2"}, "[18]": {"test_system": "Rattus norvegicus", "experiment": "VRT (0 to infinity) in Wistar rat at 1 mg/kg, iv administered as bolus dose measured up to 24 hrs post dose by HPLC-MS/MS analysis", "type": "ADME, organism-based", "settings": "in vivo"}, "[19]": {"experiment": "Apparent terminal half life in Wistar rat at 1 mg/kg, iv administered as bolus dose measured up to 24 hrs post dose by HPLC-MS/MS analysis", "type": "ADME, organism-based", "settings": "in vivo, read-out: betat1/2(app) (converted)", "procedure,_shortened": "as §2"}, "[20]": {"experiment": "Apparent clearance in Wistar rat at 1 mg/kg, iv administered as bolus dose measured up to 24 hrs post dose by HPLC-MS/MS analysis", "type": "ADME, organism-based", "settings": "in vivo, read-out: CL(app) (converted)", "procedure,_shortened": "as §2"}, "[21]": {"experiment": "Apparent volume of distribution in Wistar rat at 1 mg/kg, iv administered as bolus dose measured up to 24 hrs post dose by HPLC-MS/MS analysis", "type": "ADME, organism-based", "settings": "in vivo, read-out: Vd(app)", "procedure,_shortened": "as §2"}, "[22]": {"experiment": "AUC (0 to infinity) in Wistar rat at 5 mg/kg, po measured up to 24 hrs post dose by HPLC-MS/MS analysis", "type": "ADME, organism-based", "design": "dose 5 mg/kg, time infinity, route oral", "settings": "in vivo", "procedure,_shortened": "as §3"}, "[23]": {"test_system": "Rattus norvegicus", "experiment": "AUMC (0 to infinity) in Wistar rat at 5 mg/kg, po measured up to 24 hrs post dose by HPLC-MS/MS analysis", "type": "ADME, organism-based", "settings": "in vivo", "procedure,_shortened": "as §2"}, "[24]": {"experiment": "MRT (0 to infinity) in Wistar rat at 5 mg/kg, po measured up to 24 hrs post dose by HPLC-MS/MS analysis", "type": "ADME, organism-based", "settings": "in vivo", "procedure,_shortened": "as §2"}, "[25]": {"experiment": "Apparent terminal half life in Wistar rat at 5 mg/kg, po measured up to 24 hrs post dose by HPLC-MS/MS analysis", "type": "ADME, organism-based", "settings": "in vivo, read-out: betat1/2(app) (converted)", "procedure,_shortened": "as §2"}, "[26]": {"experiment": "Apparent clearance in Wistar rat at 5 mg/kg, po measured up to 24 hrs post dose by HPLC-MS/MS analysis", "type": "ADME, organism-based", "settings": "in vivo, read-out: CL(app) (converted)", "procedure,_shortened": "as §2"}, "[27]": {"experiment": "Oral bioavailability in Wistar rat at 5 mg/kg measured up to 24 hrs post dose by HPLC-MS/MS analysis", "type": "ADME, organism-based", "settings": "in vivo", "procedure,_shortened": "as §2"}, "[28]": {"test_system": "Plasma", "experiment": "Stability in Wistar rat assessed as parent compound level in plasma at 5 mg/kg, po administered as single dose measured at 3 hrs post dose by LC-HRMS analysis", "type": "ADME, organism-based", "settings": "in vivo", "procedure,_shortened": "as §1"}}, "data": [{"smiles": "CC1CC[C@@H]2C(C)(C)[C@H](O)CC[C@@]2(C)[C@@H]1/C=C/c1ccc(-c2cccc(F)c2)cn1", "note": "(single isomer, unassigned)", "values": [{"measurement": "Activity", "setting": "[1]", "result": 224, "unit": "g"}, {"measurement": "IC50", "setting": "[2]", "result": 1.1, "unit": "µM"}, {"measurement": "Drug metabolism", "setting": "[3]", "result": "Metabolite_Detected"}, {"measurement": "Drug metabolism", "setting": "[4]", "result": "Metabolite_Detected"}, {"measurement": "Drug metabolism", "setting": "[5]", "result": "Metabolite_Detected"}, {"measurement": "inhibition in vivo at 10 mg/kg", "setting": "[6]", "result": 87.6, "unit": "%"}, {"measurement": "inhibition in vivo at 10 mg/kg", "setting": "[7]", "result": 66.9, "unit": "%"}, {"measurement": "inhibition at 5 min", "setting": "[8]", "result": 5.5, "unit": "%"}, {"measurement": "inhibition in vivo at 30 mg/kg", "setting": "[9]", "result": 98.7, "unit": "%"}, {"measurement": "inhibition in vivo at 30 mg/kg", "setting": "[10]", "result": 99.8, "unit": "%"}, {"measurement": "inhibition at 5 min", "setting": "[11]", "result": 4.5, "unit": "%"}, {"measurement": "inhibition at 5 min", "setting": "[12]", "result": 6.8, "unit": "%"}, {"measurement": "Activity", "setting": "[13]", "result": "Non-Toxic"}, {"measurement": "Activity", "setting": "[14]", "result": 226, "unit": "g"}, {"measurement": "AUC(0-inf)", "setting": "[15]", "result": 552, "unit": "ng·h/mL"}, {"measurement": "AUMC", "setting": "[16]", "result": 1135, "unit": "ng·h/mL"}, {"measurement": "MRT inf", "setting": "[17]", "result": 2, "unit": "h"}, {"measurement": "VRT", "setting": "[18]", "result": 7.6, "unit": "ha2"}, {"measurement": "half-life", "setting": "[19]", "result": 2, "unit": "h"}, {"measurement": "clearance", "setting": "[20]", "result": 31.7, "unit": "mL/min/kg"}, {"measurement": "Vd", "setting": "[21]", "result": 5.7, "unit": "L/kg"}, {"measurement": "AUC(0-inf)", "setting": "[22]", "result": 1450, "unit": "ng·h/mL"}, {"measurement": "AUMC", "setting": "[23]", "result": 8382, "unit": "ng·h/mL"}, {"measurement": "MRT inf", "setting": "[24]", "result": 5.6, "unit": "h"}, {"measurement": "half-life", "setting": "[25]", "result": 3.1, "unit": "h"}, {"measurement": "CL/F", "setting": "[26]", "result": 75, "unit": "mL/min/kg"}, {"measurement": "bioavailability", "setting": "[27]", "result": 52.5, "unit": "%"}, {"measurement": "Stability", "setting": "[28]", "result": "Stable"}]}]}
